We go through seven compounds from ChEMBL document CHEMBL5705906 (Nat Commun, 2017).

Active and inactive are the calls of the source. The calls are words filed in the database; no cut-off is given here.

For experiment [1], the system named is BaF3. In words: Inhibition of EGFR-C797S/T790M/del19 mutant in mouse BaF3 cells assessed as reduction in EGFR phosphorylation at 300 nM incubated for 6 hrs by Western blotting analysis. It is filed as cell-based.
Experiment [2] relates to BaF3. The experiment is described as follows: Inhibition of EGFR-C797S/T790M/L858R mutant in mouse BaF3 cells assessed as inhibition of EGFR phosphorylation at 10 to 1000 nM incubated for 6 hrs by Western blotting analysis. In kind it is cell-based. As to conditions: dose 10-1000 nM. Put shortly: (§1)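 Ba/F3 cells expressing EGFR-L858R-series mutants treated with inhibitors for 6 h. SDS lysates quantified by BCA, run on SDS-PAGE and blotted to PVDF. Probed for phospho-EGFR (Tyr1068), total EGFR and downstream phospho-proteins.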

The subject of experiment [3] is BaF3. The experiment is described as follows: Inhibition of EGFR-C797S/T790M/L858R mutant expressed in mouse BaF3 cells assessed as inhibition of ERK phosphorylation at 10 to 1000 nM incubated for 6 hrs by Western blotting analysis. It is filed as cell-based. As to conditions: dose 10-1000 nM. In outline: as §1
In experiment [4] the test system is BaF3. In words: Inhibition of EGFR-C797S/T790M/L858R mutant expressed in mouse BaF3 cells assessed as inhibition of Akt phosphorylation at 10 to 1000 nM incubated for 6 hrs by Western blotting analysis. In kind it is cell-based. As to conditions: dose 10-1000 nM. Put shortly:
as §1

The test system of experiment [5] is BaF3. In words: Inhibition of EGFR-C797S/T790M/L858R mutant in mouse BaF3 cells assessed as inhibition of S6 phosphorylation at 10 to 1000 nM incubated for 6 hrs by Western blotting analysis. It is filed as cell-based. As to conditions: dose 10-1000 nM. Put shortly:
as §1

Experiment [6] deals with Epidermal growth factor receptor (Homo sapiens), P00533 [UNDEFINED MUTATION]. The following applies: PC-9, dose 10-1000 nM.
Experiment [7] shares this test system. The following applies: PC-9, dose 10-1000 nM. The source holds these as a separate data set.
Experiment [8] shares this test system. The following applies: PC-9, dose 10-1000 nM. The source holds these as a separate data set.
Experiment [9] has the same test system. The following applies: PC-9, dose 10-1000 nM. This is another data set of the same source.
The subject of experiment [10] is PC-9. The experiment is described as follows: Inhibition of EGFR T790M/del19 mutant in human PC-9 cells assessed as reduction in EGFR phosphorylation at 10 to 1000 nM by Western blotting analysis. In kind it is cell-based. As to conditions: dose 10-1000 nM.
The subject of another experiment is NCI-H460. In words: Anticancer activity against KRAS-mutated human NCI-H460 cells assessed as reduction in cell viability at 1 to 10000 nM incubated for 72 hrs by CellTiter-Glo assay. In kind it is functional, cell-based. As to conditions: dose 1-10000 nM.
The subject of experiment [11] is PC-9. In words: Inhibition of EGFR T790M/del19 mutant in human PC-9 cells assessed as reduction in S6 phosphorylation at 10 to 1000 nM by Western blotting analysis. It is filed as cell-based. The following applies: dose 10-1000 nM.
Experiment [12] relates to BaF3. In words: Inhibition of EGFR-C797S/T790M/del19 mutant in mouse BaF3 cells assessed as reduction in S6 protein level at 10 to 1000 nM by Western blotting analysis. The following applies: dose 10-1000 nM. It is filed as cell-based.
The subject of experiment [13] is BaF3. The experiment is described as follows: Inhibition of EGFR-C797S/T790M/del19 mutant in mouse BaF3 cells assessed as reduction in Akt protein level at 10 to 1000 nM by Western blotting analysis. In kind it is cell-based. As to conditions: dose 10-1000 nM.
The subject of experiment [14] is BaF3. In words: Inhibition of EGFR-C797S/T790M/del19 mutant in mouse BaF3 cells assessed as reduction in ERK protein level at 10 to 1000 nM by Western blotting analysis. In kind it is cell-based. As to conditions: dose 10-1000 nM.
The test system of experiment [15] is PC-9. In words: Inhibition of EGFR T790M/del19 mutant in human PC-9 cells assessed as reduction in ERK phosphorylation at 10 to 1000 nM by Western blotting analysis. It is filed as cell-based. The following applies: dose 10-1000 nM.
Experiment [16] has as its system BaF3. The experiment is described as follows: Inhibition of EGFR-C797S/T790M/del19 mutant in mouse BaF3 cells assessed as reduction in ERK phosphorylation at 10 to 1000 nM by Western blotting analysis. It is filed as cell-based. As to conditions: dose 10-1000 nM.
For the next experiment, the system named is A549. In words: Anticancer activity against KRAS-mutated human A549 cells assessed as reduction in cell viability at 1 to 10000 nM incubated for 72 hrs by CellTiter-Glo assay. As to conditions: dose 1-10000 nM. It is filed as functional, cell-based.
Experiment [17] has as its system BaF3. In words: Inhibition of EGFR-C797S/T790M/del19 mutant in mouse BaF3 cells assessed as reduction in S6 phosphorylation at 10 to 1000 nM by Western blotting analysis. It is filed as cell-based. The following applies: dose 10-1000 nM.
Experiment [18] deals with BaF3. The experiment is described as follows: Inhibition of EGFR-C797S/T790M/del19 mutant in mouse BaF3 cells assessed as reduction in Akt phosphorylation at 10 to 1000 nM by Western blotting analysis. It is filed as cell-based. As to conditions: dose 10-1000 nM.
The test system of experiment [19] is BaF3. In words: Inhibition of EGFR-C797S/T790M/del19 mutant in mouse BaF3 cells assessed as reduction in EGFR phosphorylation at 10 to 1000 nM by Western blotting analysis. As to conditions: dose 10-1000 nM. It is filed as cell-based.
The test system of experiment [20] is PC-9. The experiment is described as follows: Inhibition of EGFR T790M/del19 mutant in human PC-9 cells assessed as reduction in Akt phosphorylation at 10 to 1000 nM by Western blotting analysis. It is filed as cell-based. The following applies: dose 10-1000 nM.
Experiment [21] deals with PC-9. In kind it is functional, organism-based. The following applies: Homo sapiens, dose 50.0 mg/kg, route po, time 60.0 day.
Experiment [22] concerns PC-9. In kind it is functional, organism-based. The following applies: Homo sapiens, dose 50.0 mg/kg, route po, time 60.0 day. This is another data set of the same source.
The test system of experiment [23] is PC-9. The experiment is described as follows: Anti-tumor activity against EGFR T790M/del19 mutant expressing gefitinib-resistant human PC-9 cells xenografted in Balb-c nu/nu mouse assessed as growth inhibition at 50 mg/kg, po administered for 42 days. As to conditions: time 42.0 day. In kind it is functional, organism-based. In outline:
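Balb-c nu/nu mice were implanted subcutaneously with 6×10^6 PC9-triple-mutant or PC9-T790M cells in 100 µl 1:2 Matrigel. At a mean tumour volume of ~200 mm³, mice were randomized (top and bottom 5% excluded) and dosed once daily by oral gavage. Caliper volume (0.5×L×W²) was measured twice weekly and expressed relative to day 0. n≥6 per group; Mann-Whitney U test.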

The subject of experiment [24] is PC-9. The experiment is described as follows: Anti-tumor activity against EGFR T790M/del19 mutant expressing gefitinib-resistant human PC-9 cells xenografted in Balb-c nu/nu mouse assessed as prolonged survival at 50 mg/kg, po administered for 42 days. The following applies: time 42.0 day. In kind it is functional, organism-based.
In experiment [25] the test system is Ba/F3 EGFR-Del19/T790M/C797S. In words: Cytotoxicity against mouse Ba/F3 EGFR-Del19/T790M/C797S cells assessed as inhibition of cell viability by measuring fold change at 300 nM incubated for 72 hrs in presence of cetuximab by CellTiter-Glo assay. It is filed as functional, cell-based.
In experiment [26] the test system is PC-9. In kind it is functional, organism-based. As to conditions: Homo sapiens, dose 50.0 mg/kg, route po, time 15.0 day.

Chain of Epidermal growth factor receptor (Homo sapiens), P00533 [UNDEFINED MUTATION] (P00533 whole entry, looked up, change not shown): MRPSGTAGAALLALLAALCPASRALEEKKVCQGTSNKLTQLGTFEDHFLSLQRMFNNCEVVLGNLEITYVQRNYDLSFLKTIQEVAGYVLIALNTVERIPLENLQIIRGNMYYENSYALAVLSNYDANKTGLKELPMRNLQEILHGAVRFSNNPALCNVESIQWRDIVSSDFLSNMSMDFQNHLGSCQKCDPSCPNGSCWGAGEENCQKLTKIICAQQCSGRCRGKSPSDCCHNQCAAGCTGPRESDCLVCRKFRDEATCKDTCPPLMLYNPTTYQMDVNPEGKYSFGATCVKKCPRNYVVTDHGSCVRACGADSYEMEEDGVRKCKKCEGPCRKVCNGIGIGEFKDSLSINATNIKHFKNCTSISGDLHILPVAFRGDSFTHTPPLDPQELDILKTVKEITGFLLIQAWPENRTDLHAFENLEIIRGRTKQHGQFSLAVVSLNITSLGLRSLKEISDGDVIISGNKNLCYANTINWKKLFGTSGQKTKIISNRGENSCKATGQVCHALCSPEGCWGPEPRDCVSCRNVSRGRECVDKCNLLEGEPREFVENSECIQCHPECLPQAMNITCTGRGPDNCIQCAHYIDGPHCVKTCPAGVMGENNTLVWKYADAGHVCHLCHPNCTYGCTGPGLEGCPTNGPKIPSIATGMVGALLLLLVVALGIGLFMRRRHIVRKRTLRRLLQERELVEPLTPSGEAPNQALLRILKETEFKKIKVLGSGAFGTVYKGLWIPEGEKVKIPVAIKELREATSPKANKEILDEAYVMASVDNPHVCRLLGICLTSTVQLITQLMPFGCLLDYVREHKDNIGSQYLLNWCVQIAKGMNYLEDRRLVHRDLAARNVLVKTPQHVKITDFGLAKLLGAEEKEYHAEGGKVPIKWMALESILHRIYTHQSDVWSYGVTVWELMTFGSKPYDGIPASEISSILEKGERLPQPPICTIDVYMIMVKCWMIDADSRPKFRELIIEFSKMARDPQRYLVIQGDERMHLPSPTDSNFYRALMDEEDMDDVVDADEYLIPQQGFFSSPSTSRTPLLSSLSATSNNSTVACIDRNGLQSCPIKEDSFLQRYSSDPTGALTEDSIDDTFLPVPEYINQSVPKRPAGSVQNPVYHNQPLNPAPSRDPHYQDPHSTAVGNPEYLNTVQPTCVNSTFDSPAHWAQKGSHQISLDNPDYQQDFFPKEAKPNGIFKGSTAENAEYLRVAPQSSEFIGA

For `Cc1ccc(C(=O)Nc2ccc(CN3CCN(C)CC3)c(C(F)(F)F)c2)cc1C#Cc1cnc2cccnn12`, the inhibition result with BaF3 [1] was “inactive”.

For the compound `COc1cc(N2CCC(N3CCN(C)CC3)CC2)ccc1Nc1ncc(Cl)c(Nc2ccccc2S(=O)(=O)C(C)C)n1`, the inhibition entry in the experiment with BaF3 [2], in the experiment with BaF3 [3], in the experiment with BaF3 [4] and with BaF3 [5] was “inactive” each time.

As for `COc1cc(N2CCC(N)CC2)ccc1Nc1ncc(Cl)c(-c2c[nH]c3ccccc23)n1`, the inhibition result in experiment [6], in experiment [7], in experiment [8] and in experiment [9] was “Active” throughout.

As for `COc1cc(N2CCC(N3CCN(C)CC3)CC2)ccc1Nc1ncnc(Nc2ccccc2S(=O)(=O)C(C)C)n1`, the inhibition entry with BaF3 [2], with BaF3 [3], in the experiment on BaF3 [4] and in the experiment on BaF3 [5] was “inactive” throughout.

On to `CN(C)C/C=C/C(=O)Nc1cc2c(Nc3ccc(F)c(Cl)c3)ncnc2cc1O[C@H]1CCOC1` [AFATINIB], for which the inhibition result in the experiment with PC-9 [10], with PC-9 [11], in the experiment on PC-9 [15] and in the experiment on PC-9 [20] was “Active” each time. The outcome in the experiment on NCI-H460 and with A549 was Active. The inhibition entry in the experiment with BaF3 [12], in the experiment on BaF3 [13], with BaF3 [14], with BaF3 [16], with BaF3 [17] and in the experiment on BaF3 [18] was “inactive” each time. Moreover, the inhibition entry in the experiment with BaF3 [19] was “inactive”.

Consider `Cc1cc(Nc2ncc(Cl)c(Nc3ccccc3S(=O)(=O)C(C)C)n2)c(OC(C)C)cc1C1CCNCC1`, for which the inhibition entry with BaF3 [2], in the experiment on BaF3 [3], in the experiment with BaF3 [4] and with BaF3 [5] was “inactive” throughout.

Regarding `C=CC(=O)Nc1cc(Nc2nccc(-c3cn(C)c4ccccc34)n2)c(OC)cc1N(C)CCN(C)C`, the inhibition entry in the experiment with PC-9 [10], in the experiment with PC-9 [11], in the experiment with PC-9 [21], with PC-9 [22], in the experiment on PC-9 [15] and in the experiment with PC-9 [20] was “Active” in each case. Also, the result in the experiment with NCI-H460, in the experiment with PC-9 [23], with A549 and in the experiment with PC-9 [24] was Active. Moreover, the inhibition entry in the experiment on BaF3 [12], in the experiment with BaF3 [13], in the experiment with BaF3 [14], with BaF3 [16], in the experiment with BaF3 [17] and in the experiment with BaF3 [18] was “inactive” in each case. Moreover, the inhibition result in the experiment on BaF3 [19] was “inactive”. The result (in experiment [25]; in the experiment on PC-9 [26]) was inactive.
